# Assay results as given in article PMC11168086 (RSC Advances, 2024).
# Key:
# [1] = Kinetic aqueous solubility; type: physicochemical; settings: PBS buffer, pH 7.4, aqueous buffer, kinetic from dmso stock
# Method in brief: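 10 mM DMSO stocks were diluted into PBS pH 7.4 to a 500 μM target and shaken 2 h at room temperature. Samples were vacuum-filtered, diluted with acetonitrile to prevent precipitation, and scanned by UV-vis over 250–500 nm. Concentration was derived from a 3-point calibration at each compound's λmax.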
# [2] = Intestinal-specific PAMPA; type: in vitro ADME; settings: pH 6.5
# Method in brief: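 Donor solutions at nominal 500 μM came from 10 mM DMSO stocks diluted in phosphate donor buffer, pH 6.5. The acceptor buffer held 5% DMSO. The membrane was phosphatidylcholine plus cholesterol in chloroform/dodecane/hexane (5:25:70 v/v). Plates were incubated 4 h at 37 °C, covered. Acceptor UV-vis absorbance was read over 250–500 nm. Pa was calculated by the Wohnsland–Faller equation from acceptor versus equilibrium absorbance at λmax.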
# [3] = test system: MDA-MB-231 (breast cancer) cells; experiment: MTT antiproliferative assay, MDA-MB-231; type: cell-based, human; settings: for IC50: Homo sapiens, MDA-MB-231, 72 h, MDA-MB-231, MTT, 72 h; for Lipophilic efficiency (LipE = pIC50 – logP): MDA-MB-231
# Method in brief: (§1)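 Cells from ECACC were grown in MEM with 10% FBS, non-essential amino acids and penicillin-streptomycin, at 37 °C and 5% CO2. Cells were seeded at 5000 per well, left overnight, then exposed to test compound 72 h. MTT was added for 4 h, and formazan was dissolved in DMSO (60 min, 37 °C) and read at 545 nm. Compounds giving >50% inhibition at 10 μM were rerun over 0.1–30 μM for IC50. Two independent experiments used five wells each, with cisplatin as positive control.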
# [4] = test system: A2780 (ovarian cancer) cells; experiment: MTT antiproliferative assay, A2780; type: cell-based, human; settings: for Lipophilic efficiency (LipE = pIC50 – logP): A2780; for IC50: Homo sapiens, A2780, 72 h
# Method in brief: as §1
# [5] = test system: HeLa (cervical cancers) cells; experiment: MTT antiproliferative assay, HeLa; type: cell-based, human; settings: for IC50: Homo sapiens, 72 h
# Method in brief: as §1
# [6] = test system: MCF7 (breast cancer) cells; experiment: MTT antiproliferative assay, MCF7; type: cell-based, human; settings: for IC50: MCF-7, MTT, 72 h; for Lipophilic efficiency (LipE = pIC50 – logP): MCF-7
# Method in brief: as §1
Compound,solubility kinetic at 2 h [1] [µM],"Papp at 4 h, 500 μM [2] [×10⁻⁶ cm/s]",IC50 [3] [µM],IC50 [4] [µM],IC50 [5] [µM],"IC50 ([6]; Homo sapiens, MCF7, 72 h) [µM]",IC50 [6] [µM],Lipophilic efficiency (LipE = pIC50 – logP) [3],Lipophilic efficiency (LipE = pIC50 – logP) [4],Lipophilic efficiency (LipE = pIC50 – logP) [5],Lipophilic efficiency (LipE = pIC50 – logP) [6]
"C=C(C)[C@@H]1CC[C@@H](C)C[C@H]1OCc1ccccc1 [Compound 2a, O-benzyl isopulegol]",1.1 ± 0.01,,,,,,,,,,
C=C(C)[C@@H]1CC[C@@H](C)C[C@H]1OCc1ccc(OC)cc1 [Compound 2c],247 ± 2.8,26.1 ± 5.4,,,,,,,,,
C[C@@H]1CC[C@@H]([C@](C)(O)CNCc2ccccc2)[C@H](OCc2ccccc2)C1 [Compound 6a],3.3 ± 0.01,,3.4,2.6,2.8,2.3,,0.01,0.12,0.09,0.18
C[C@@H]1CC[C@@H]([C@](C)(O)CNCc2ccc(F)cc2)[C@H](OCc2ccccc2)C1 [Compound 7a],2.5 ± 0.1,,,,24.3,20.3,,,,,
C[C@@H]1CC[C@@H]([C@](C)(O)CNCc2cccc(F)c2)[C@H](OCc2ccccc2)C1 [Compound 8a],31.8 ± 1,9.8 ± 1.2,9.9,9.3,5.2,3.5,,−0.28,−0.25,0.00,0.17
C[C@@H]1CC[C@@H]([C@](C)(O)CNCc2ccccc2F)[C@H](OCc2ccccc2)C1 [Compound 9a],1.4 ± 0.02,,,,6.5,8.6,,,,−0.09,−0.21
COc1ccc(CNC[C@@](C)(O)[C@@H]2CC[C@@H](C)C[C@H]2OCc2ccccc2)cc1 [Compound 10a],25.7 ± 1,20.6 ± 1.4,5.7,7.3,4.3,1.9,,−0.15,−0.25,−0.03,0.32
COc1cccc(CNC[C@@](C)(O)[C@@H]2CC[C@@H](C)C[C@H]2OCc2ccccc2)c1 [Compound 11a],82 ± 2.2,1.8 ± 0.5,11.7,12.5,6.3,2,,,,−0.19,0.32
C[C@@H]1CC[C@@H]([C@](C)(O)Cn2ccnc2)[C@H](OCc2ccccc2)C1 [Compound 14a],4.1 ± 0.7,,,,24.5,,,,,,
C[C@@H]1CC[C@@H]([C@](C)(O)Cn2cnc3ccccc32)[C@H](OCc2ccccc2)C1 [Compound 15a],38.7 ± 2,39.3 ± 4.2,16.7,12.3,11.6,7,,,,,0.02
C=C(COCc1ccccc1)[C@@H]1CC[C@@H](C)C[C@H]1OCc1ccccc1 [Compound 30a],40.8 ± 5,,,,,,,,,,
C=C(COCc1ccc(F)cc1)[C@@H]1CC[C@@H](C)C[C@H]1OCc1ccc(F)cc1 [Compound 30b],17.6 ± 0.6,,,,,,,,,,
C[C@@H]1CC[C@@H]([C@](O)(CNCc2cccc3ccccc23)COCc2ccccc2)[C@H](OCc2ccccc2)C1 [Compound 41a],1 ± 0.03,,3.6,5,2.6,5.9,,−2.42,−2.57,−2.28,−2.64
C[C@@H]1CC[C@@H]([C@@](O)(CNCc2cccc3ccccc23)COCc2ccccc2)[C@H](OCc2ccccc2)C1 [Compound 41b],0.5 ± 0.01,,2.6,4.1,2.5,5.7,,−2.28,−2.48,−2.27,−2.62
C[C@@H]1CC[C@@H]([C@](O)(CNCc2ccccc2)COCc2ccc(F)cc2)[C@H](OCc2ccc(F)cc2)C1 [Compound 44a],163 ± 1.6,28.8 ± 2.9,1.5,2.2,1.3,0.88,,−0.81,−1.00,−0.78,−0.59
C[C@@H]1CC[C@@H]([C@](O)(CNCc2ccc(F)cc2)COCc2ccc(F)cc2)[C@H](OCc2ccc(F)cc2)C1 [Compound 45a],122 ± 4.5,33.3 ± 3,1.8,2.3,2.9,< 1,0.84,−1.02,−1.12,−1.23,−0.69

# Now from value to compound, other results behind:
solubility kinetic at 2 h [1] [µM],"Papp at 4 h, 500 μM [2] [×10⁻⁶ cm/s]",IC50 [3] [µM],IC50 [4] [µM],IC50 [5] [µM],"IC50 ([6]; Homo sapiens, MCF7, 72 h) [µM]",IC50 [6] [µM],Compound,Lipophilic efficiency (LipE = pIC50 – logP) [3],Lipophilic efficiency (LipE = pIC50 – logP) [4],Lipophilic efficiency (LipE = pIC50 – logP) [5],Lipophilic efficiency (LipE = pIC50 – logP) [6]
90 ± 4.8,50.7 ± 4.7,,,,,,C=C(C)[C@@H]1CC[C@@H](C)C[C@H]1OCc1ccc(F)cc1 [Compound 2b],,,,
270 ± 21,49.2 ± 4,12.8,7.4,4.6,4.2,,COc1ccccc1CNC[C@@](C)(O)[C@@H]1CC[C@@H](C)C[C@H]1OCc1ccccc1 [Compound 12a],,−0.26,−0.05,−0.01
2.1 ± 0.1,,25,13.7,5.4,4.3,,C[C@@H]1CC[C@@H]([C@](C)(O)CNCc2cccc3ccccc23)[C@H](OCc2ccccc2)C1 [Compound 13a],,,−1.04,−0.94
34.6 ± 1.1,26.3 ± 4.6,27.6,10.9,6.5,9.4,,C[C@@H]1CC[C@@H]([C@@](C)(O)Cn2cnc3ccccc32)[C@H](OCc2ccccc2)C1 [Compound 15b],,,0.06,−0.10
31.5 ± 1.3,,,,24.7,,,C=C(COCc1ccc(OC)cc1)[C@@H]1CC[C@@H](C)C[C@H]1OCc1ccc(OC)cc1 [Compound 30c],,,,
2.8 ± 0.2,,4,4.1,2.6,2,,C[C@@H]1CC[C@@H]([C@](O)(CNCc2ccccc2)COCc2ccccc2)[C@H](OCc2ccccc2)C1 [Compound 34a],−1.35,−1.36,−1.16,−1.05
8 ± 1,,3.4,3.3,2.3,3.7,,C[C@@H]1CC[C@@H]([C@@](O)(CNCc2ccccc2)COCc2ccccc2)[C@H](OCc2ccccc2)C1 [Compound 34b],−1.28,−1.26,−1.11,−1.32
7.7 ± 0.7,,,,,,,C[C@@H]1CC[C@@H]([C@@](O)(COCc2ccccc2)Cn2ccnc2)[C@H](OCc2ccccc2)C1 [Compound 42a],,,,
5.2 ± 0.3,,,,,,,C[C@@H]1CC[C@@H]([C@](O)(COCc2ccccc2)Cn2ccnc2)[C@H](OCc2ccccc2)C1 [Compound 42b],,,,
97 ± 2.8,23.2 ± 2.7,2.7,2.1,3,0.96,,C[C@@H]1CC[C@@H]([C@@](O)(CNCc2ccccc2)COCc2ccc(F)cc2)[C@H](OCc2ccc(F)cc2)C1 [Compound 44b],−1.08,−0.97,−1.12,−0.63
88 ± 0.9,29.5 ± 3.6,1.9,1.5,2.5,< 1,0.9,COc1ccc(CNC[C@](O)(COCc2ccc(F)cc2)[C@@H]2CC[C@@H](C)C[C@H]2OCc2ccc(F)cc2)cc1 [Compound 46a],−1.22,−1.12,−1.33,
